Data taken from publication PMC5633258 (International Journal for Parasitology: Drugs and Drug …, 2017).

How the values were obtained:
[1] = system: LdAI transcript in promastigotes; test: Semi quantitative RT-PCR and real-time PCR of LdAI expression, promastigotes; type: cell-based, Leishmania donovani; conditions: 0.125 μg/ml AmB for 8 h vs untreated
[2] = system: pLP2-LdAI transfected promastigotes (WT-LdAI); test: MTT survival of LdAI over-expressing promastigotes; type: cell-based, Leishmania donovani
[3] = system: LdAI transcript in axenic amastigotes; test: Real-time PCR of LdAI expression, axenic amastigotes; type: cell-based, Leishmania donovani; conditions: AmB treated vs untreated
[4] = system: LdAI transfected amastigotes (WT-LdAI); test: MTT survival of LdAI transfected axenic amastigotes; type: cell-based, Leishmania donovani
[5] = system: L. donovani wild type AG83 (WT) promastigotes; test: MTT survival of wild type promastigotes; type: cell-based; conditions: Leishmania donovani, 48 h
Summary of the method: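 AG83 promastigotes were kept in M199 (pH 5.5) with 10% FBS. Late-exponential cells, diluted to 2 × 10^6/ml, were exposed to varying concentrations of test compound prepared in FBS-free M199 for 48, 72 and 96 h. Viability was read by MTT at 570 nm as % survival (mean, standard error, three independent experiments). IC50 came from a log(inhibitor) vs normalised response fit.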

[6] = target: T1, LdAI (Leishmania donovani, UniProt A0A3Q8IA09); test: Fluorometric titration of ligands with LdAI; type: binding
T1 sequence (A0A3Q8IA09 1-398): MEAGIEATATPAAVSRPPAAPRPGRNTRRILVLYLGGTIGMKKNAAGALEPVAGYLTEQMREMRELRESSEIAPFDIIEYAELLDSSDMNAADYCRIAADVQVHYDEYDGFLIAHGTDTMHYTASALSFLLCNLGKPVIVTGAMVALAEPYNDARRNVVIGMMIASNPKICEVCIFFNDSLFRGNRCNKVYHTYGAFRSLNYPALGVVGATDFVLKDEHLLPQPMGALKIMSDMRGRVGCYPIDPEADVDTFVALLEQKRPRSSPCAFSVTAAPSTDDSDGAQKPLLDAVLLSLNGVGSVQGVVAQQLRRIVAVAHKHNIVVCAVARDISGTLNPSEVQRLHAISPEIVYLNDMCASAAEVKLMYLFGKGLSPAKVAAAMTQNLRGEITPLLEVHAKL
Summary of the method: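 Fluorometric titrations at 298 K in 20 mM Tris, 150 mM NaCl, pH 8.0. Constant enzyme was titrated with increasing ligand (Asp, Glu or test compound), with a 300 s pre-scan delay. Excitation was 274 nm and emission was recorded 290–400 nm. Kd came from a single-site specific binding fit, Y = Bmax*X/(Kd + X).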

[7] = target: T1, LdAI; test: Isothermal titration calorimetry with LdAI; type: binding; conditions: for N (Drug/LdAI) / TΔS / ΔH / ΔG: ITC, direct titration; for N (Drug/LdAI) / TΔS / ΔH: 3 μM LdAI, 298 K; for ΔG: ΔG= ΔH−TΔS
Summary of the method: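 Direct ITC at 298 K in 20 mM Tris, 150 mM NaCl, pH 8.0. LdAI in the cell was titrated with test compound: one small injection, then 25 injections. Heats of dilution were normalised by buffer titrations. A single-site model with Levenberg–Marquardt nonlinear fitting gave Ka, ΔH and ΔS, and ΔG was calculated as ΔH − TΔS.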

[8] = target: T1, LdAI; test: Competitive inhibition assay, Gln hydrolysis kinetics; type: biochemical; conditions: Gln as substrate, LdAI alone, no inhibitor
[9] = substrate: NC(=O)CC[C@H](N)C(=O)O; test: as above; type: biochemical, Leishmania donovani; conditions: other: Gln as substrate, LdAI alone, no inhibitor; pH 8.0; 25.0 °C

Kd [6]	Kd [7]	N (Drug/LdAI) [7]	TΔS [7]	ΔH [7]	ΔG [7]	Molecule	also measured
						C[C@@H]1[C@H](O)[C@@H](C)/C=C/C=C/C=C/C=C/C=C/C=C/C=C/[C@H](O[C@@H]2O[C@H](C)[C@@H](O)[C@H](N)[C@@H]2O)C[C@@H]2O[C@](O)(C[C@@H](O)C[C@@H](O)[C@H](O)CC[C@@H](O)C[C@@H](O)CC(=O)O[C@H]1C)C[C@H](O)[C@H]2C(=O)O [AmB, Amphotericin B]	enhancement in LdAI transcription (semiquantitative PCR) [1]: 2.5 fold; increase in LdAI transcript expression (quantitative real time PCR) [1]: four; IC50 ([2]; Leishmania donovani, 48 h): 2.2 ± 0.3 µM; lower IC90 in wild-type than in LdAI over-expressing parasites ([2]; promastigote form): three; increase in IC50, LdAI transfected vs non-transfected ([2]; promastigotes): three; increase in LdAI transcript expression (quantitative real time PCR) [3]: five; IC50 ([4]; Leishmania donovani, 48 h): 1.9 ± 0.6 µM; lower IC90 in wild-type than in LdAI over-expressing parasites ([4]; amastigote form): eight; increase in IC50, LdAI transfected vs non-transfected ([4]; amastigotes): eight; IC50 [5]: 0.6 ± 0.07 µM
2.4 ± 0.4 µM	7.7 µM	4.0 ± 0.7	0.64 kcal/mol	-6.34 ± 0.3 kcal/mol	-6.98 kcal/mol	N[C@@H](CC(=O)O)C(=O)O [Asp, L-aspartic acid]	
						NC(=O)CC[C@H](N)C(=O)O [Gln, L-glutamine]	Vmax [8]: 267.9 ± 7.6
11.6 ± 1.3 µM	5 µM	2.14 ± 0.6	-18.38 kcal/mol	-25.6 ± 1.1 kcal/mol	-7.22 kcal/mol	N[C@@H](CCC(=O)O)C(=O)O [Glu, L-glutamic acid]	
						LdAI (Leishmania donovani) (protein) MEAGIEATATPAAVSRPPAAPRPGRNTRRILVLYLGGTIGMKKNAAGALEPVAGYLTEQMREMRELRESSEIAPFDIIEYAELLDSSDMNAADYCRIAADVQVHYDEYDGFLIAHGTDTMHYTASALSFLLCNLGKPVIVTGAMVALAEPYNDARRNVVIGMMIASNPKICEVCIFFNDSLFRGNRCNKVYHTYGAFRSLNYPALGVVGATDFVLKDEHLLPQPMGALKIMSDMRGRVGCYPIDPEADVDTFVALLEQKRPRSSPCAFSVTAAPSTDDSDGAQKPLLDAVLLSLNGVGSVQGVVAQQLRRIVAVAHKHNIVVCAVARDISGTLNPSEVQRLHAISPEIVYLNDMCASAAEVKLMYLFGKGLSPAKVAAAMTQNLRGEITPLLEVHAKL	Km [9]: 9.5 ± 0.8 mM
